25 compounds from ChEMBL document CHEMBL3045604, “Phytotoxicity of sarmentine isolated from long pepper (Piper longum) fruit” (J Agric Food Chem, 2010) can be followed below.

The source made the active and inactive calls. No cut-off for these calls is given here.

Data set [1] has as its system Echinochloa crus-galli. Put plainly: (§1) Phytotoxicity against Echinochloa crus-galli (barnyard grass) assessed as mortality measured after 3 days at 5 mg/ml by foliar spraying. The class given is functional. The settings on record: for mortality at 5000 µg/mL: 72 h. An outline of the steps:
(§2)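 Whole plants sprayed on the foliage with freshly prepared test solution at 5 mg/mL. Spray volume was matched to foliar surface area, roughly 1 to 3 mL per pot. One or two pots were treated per species, depending on foliar area and plant availability.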

The next data set has as its system Chenopodium album. Put plainly: Phytotoxicity against Chenopodium album assessed as mortality measured after 3 days at 5 mg/ml by foliar spraying. The class given is functional. As to conditions: 72 h. An outline of the steps:
as §2

A further data set deals with Rumex crispus. The data set is described as follows: Phytotoxicity against curly dock Rumex crispus assessed as mortality measured after 3 days at 5 mg/ml by foliar spraying. As to conditions: 72 h. Format: functional. An outline of the steps: as §2
A further data set relates to Solanum nigrum. Put plainly: Phytotoxicity against Solanum nigrum (black nightshade) assessed as mortality measured after 3 days at 5 mg/ml by foliar spraying. The class given is functional. The settings on record: 72 h. An outline of the steps: as §2
Another data set has as its system Convolvulus arvensis. Put plainly: Phytotoxicity against Convolvulus arvensis assessed as mortality measured after 3 days at 5 mg/ml by foliar spraying. As to conditions: 72 h. The class given is functional. An outline of the steps:
as §2

In the next data set the test system is Erigeron canadensis. Put plainly: Phytotoxicity against Conyza canadensis (horseweed)assessed as mortality measured after 3 days at 5 mg/ml by foliar spraying. Format: functional. As to conditions: 72 h. An outline of the steps: as §2
A further data set relates to Leptochloa. Put plainly: Phytotoxicity against Leptochloa fascicularis (sprangletop) assessed as mortality measured after 3 days at 5 mg/ml by foliar spraying. Format: functional. The settings on record: 72 h. An outline of the steps: as §2
The next data set concerns Oryza sativa. Put plainly: Herbicidal activity against Oryza sativa (rice) (M-104) Oryza sativa L assessed as mortality measured after 3 days at 5 mg/ml by foliar spraying. Format: organism-based. As to conditions: in vivo, other, 72 h. An outline of the steps:
as §2

The test system of data set [2] is Echinochloa crus-galli. The description is as §1. The class given is functional. As to conditions: 72 h. An outline of the steps: as §2
In another data set the test system is Mutarda arvensis. The data set is described as follows: Phytotoxicity against wild mustard Sinapis arvensis assessed as mortality measured after 3 days at 5 mg/ml by foliar spraying. The class given is functional. As to conditions: 72 h. An outline of the steps: as §2
The next data set relates to Digitaria sanguinalis. Put plainly: Phytotoxicity against Digitaria sanguinalis (hairy crabgrass) assessed as mortality measured after 3 days at 5 mg/ml by foliar spraying. The settings on record: 72 h. The class given is functional. An outline of the steps:
as §2

For another data set, the system named is Taraxacum officinale. The data set is described as follows: Phytotoxicity against dandelion Taraxacum officinale (dandelion) assessed as mortality measured after 3 days at 5 mg/ml by foliar spraying. As to conditions: 72 h. The class given is functional. An outline of the steps:
as §2

For a further data set, the system named is Poa annua. The data set is described as follows: Phytotoxicity against annual bluegrass Poa annua assessed as mortality measured after 3 days at 5 mg/ml by foliar spraying. Format: functional. The settings on record: 72 h. An outline of the steps:
as §2

A further data set has as its system Amaranthus retroflexus. Put plainly: Phytotoxicity against Amaranthus retroflexus assessed as mortality measured after 3 days at 5 mg/ml by foliar spraying. The settings on record: 72 h. The class given is functional. An outline of the steps: as §2
The next data set has as its system Cyperus difformis. Put plainly: Phytotoxicity against sedge Cyperus difformis assessed as mortality measured after 3 days at 5 mg/ml by foliar spraying. Format: functional. As to conditions: 72 h. An outline of the steps:
as §2

In the case of `O=C(O)/C=C/c1ccccc1` [CINNAMIC ACID], the mortality (usually the percentage killed) at 5000 µg/mL with Echinochloa crus-galli [1] amounted to 60%.

`O=C(/C=C/c1ccccc1)N1CCCCC1`: the mortality at 5000 µg/mL in the data set on Echinochloa crus-galli [1] is 40%.

Consider `CCCCCCC/C=C/C(=O)NC1CCCC1`, for which the mortality at 5000 µg/mL with Echinochloa crus-galli [1] is less than 20%.

Regarding `CCCCCCC/C=C/C(=O)N1CCCCC1`, the mortality at 5000 µg/mL in the data set on Echinochloa crus-galli [1] came out at 80%.

Turning to `CCCCCCCCCC(=O)N1CCCCCC1` [N-(DECANOYL)HEXAMETHYLENEIMINE], the mortality at 5000 µg/mL in the data set on Echinochloa crus-galli [1] worked out at 80%.

Regarding `O=C(/C=C/c1ccccc1)N1CCCC1`, the mortality at 5000 µg/mL in the data set on Echinochloa crus-galli [1] came to 80%.

`O=C(/C=C/c1ccccc1)N1CCCCCC1`: the mortality at 5000 µg/mL in the data set with Echinochloa crus-galli [1] was less than 20%.

Turning to `CCCCC/C=C\C=C\C(=O)N1CCCCC1` [(2E,4Z-DECADIENOYL)PIPERIDINE], the mortality at 5000 µg/mL with Echinochloa crus-galli [1] is 80%.

Consider `C1CCCNCC1`, for which the mortality result with Echinochloa crus-galli [1] is “inactive”.

In the case of `CCCCC/C=C\C=C\C(=O)N1CCCC1` [(2E,4Z-DECADIENOYL)PYRROLIDINE], in the data set on Echinochloa crus-galli [1], the mortality at 5000 µg/mL was 80%.

For the compound `C1CCNCC1`, in the data set with Echinochloa crus-galli [1], the mortality entry was “inactive”.

With `CCCCC/C=C/C=C/C(=O)N1CCCC1` [SARMENTINE], the mortality at 5000 µg/mL in the data set on Chenopodium album is 80%; with Rumex crispus it was 80%; in the data set on Solanum nigrum, 80%; in the data set with Convolvulus arvensis it was 80%; in the data set with Erigeron canadensis it was less than 20%; in the data set on Leptochloa it was 80%. Besides, the mortality at 5000 µg/mL in the data set on Echinochloa crus-galli [2], in the data set with Mutarda arvensis, with Digitaria sanguinalis, in the data set on Taraxacum officinale, in the data set on Poa annua and in the data set with Amaranthus retroflexus was 80% each time. Moreover, the mortality at 5000 µg/mL in the data set with Echinochloa crus-galli [1] was found to be 80%; in the data set with Cyperus difformis it was 20%. Moreover, the mortality entry in the data set on Oryza sativa was “Not Active”.

Take `CCCCC/C=C\C=C\C(=O)OCC`: the mortality at 5000 µg/mL in the data set with Echinochloa crus-galli [1] is less than 20%.

For `CCCCCCC/C=C/C(=O)N1CCCC1`, the mortality at 5000 µg/mL in the data set on Echinochloa crus-galli [1] is 80%.

For `CCCCC/C=C\C=C\C(=O)NC1CCCC1`, in the data set on Echinochloa crus-galli [1], the mortality at 5000 µg/mL was less than 20%.

With `CCCCCCCCCC(=O)O` [DECANOIC ACID], in the data set with Echinochloa crus-galli [1], the mortality at 5000 µg/mL was found to be 80%.

With `CCCCCCCCCC(=O)N1CCCC1` [N-(DECANOYL)PYRROLIDINE], the mortality at 5000 µg/mL in the data set with Echinochloa crus-galli [1] is 80%.

In the case of `NC1CCCC1`, the mortality result in the data set with Echinochloa crus-galli [1] is “inactive”.

As for `CCCCC/C=C\C=C\C(=O)N1CCCCCC1` [(2E,4Z-DECADIENOYL)HEXAMETHLENEIMINE], in the data set with Echinochloa crus-galli [1], the mortality at 5000 µg/mL worked out at 80%.

In the case of `C1CCNC1`, the mortality entry with Echinochloa crus-galli [1] was “inactive”.

For `O=C(/C=C/c1ccccc1)NC1CCCC1`, the mortality at 5000 µg/mL in the data set on Echinochloa crus-galli [1] is less than 20%.

For `CCCCCCCCCC(=O)NC1CCCC1` [N-CYCLOPENTYLDECANAMIDE], the mortality at 5000 µg/mL in the data set with Echinochloa crus-galli [1] is less than 20%.

With `CCCCCCC/C=C/C(=O)O` [2E-DECENOIC ACID], the mortality at 5000 µg/mL in the data set on Echinochloa crus-galli [1] was 80%.

For the compound `CCCCCCC/C=C/C(=O)N1CCCCCC1`, the mortality at 5000 µg/mL in the data set with Echinochloa crus-galli [1] is 80%.

Turning to `CCCCCCCCCC(=O)N1CCCCC1` [N-(DECANOYL)PIPERIDINE], in the data set on Echinochloa crus-galli [1], the mortality at 5000 µg/mL worked out at 80%.
